Results gathered from unrelated publications.
Target: Serine/threonine-protein kinase Nek3 (NEK3, Homo sapiens, UniProt P51956)
Sequence (P51956 1-506, as in one of the studies): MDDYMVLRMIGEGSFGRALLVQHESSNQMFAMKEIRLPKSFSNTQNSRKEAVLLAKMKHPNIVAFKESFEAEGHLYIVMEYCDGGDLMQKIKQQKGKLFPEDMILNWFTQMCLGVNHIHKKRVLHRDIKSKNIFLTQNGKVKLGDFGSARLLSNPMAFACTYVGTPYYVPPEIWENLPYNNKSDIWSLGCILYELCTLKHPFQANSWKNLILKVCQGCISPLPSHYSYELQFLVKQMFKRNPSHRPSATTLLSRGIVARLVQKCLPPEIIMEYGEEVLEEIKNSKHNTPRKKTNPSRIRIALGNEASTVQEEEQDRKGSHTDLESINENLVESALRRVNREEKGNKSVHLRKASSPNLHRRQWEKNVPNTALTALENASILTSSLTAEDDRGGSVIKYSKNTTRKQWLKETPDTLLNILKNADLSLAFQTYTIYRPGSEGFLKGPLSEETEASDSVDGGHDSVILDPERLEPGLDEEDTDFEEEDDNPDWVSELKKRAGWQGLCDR

Compound | test | conditions | remaining binding
O=C(Nc1cnc(Oc2ccc(F)cc2)nc1)N1CCc2ncccc2[C@@H]1c1ccc(F)cc1 | cell-free assay, competition with immobilised ligand | 1 µM | 67%
O=C(NCC1CCOCC1)c1n[nH]cc1NC(=O)c1c(F)cccc1F | binding, competition with immobilised ligand | 1 µM | 66%
COc1ncc2cc3ccccc3nc2c1C#N | cell-free assay, competition with immobilised ligand | 5 µM | 100%
CN(c1nccc(-c2cnn3ncccc23)n1)C1CC1 | binding | 1 µM | 87%
CN(C(=O)c1ccccc1)c1cc(N(C)c2ccc3c(c2)CCc2ccc(C(=O)NCCN4CCOCC4)cc2C3=O)ccc1F | cell-free assay, competition with immobilised ligand | 1 µM | 99%
CN(C)c1nccc(-c2cnc3ncccn23)n1 | binding | 1 µM | 100%
c1cncc(-c2cccc(Nc3nccc(NC4CCCCC4)n3)c2)c1 | binding, competition with immobilised ligand | 10 µM | 56%
O=C(c1ccc(Nc2nccc(-c3cc4ccccc4s3)n2)cc1)N1CCC(N2CCCC2)CC1 | binding, competition with immobilised ligand | 1 µM | 5.4%
CNC(=O)[C@@H]1CC[C@@H](n2c(-c3ccc4cnccc4c3)nc3ccc(C(=O)NCc4cccc(C(N)=O)c4)cc32)C1 | binding, competition with immobilised ligand | 1 µM | 61%
C=CC(=O)N1CCC(C(=O)NCC(=O)N2CCN(c3nc(-c4cnc(N)nc4C(F)F)nc(N4CCOCC4)n3)CC2)CC1 | binding, competition with immobilised ligand | 1 µM | 51%
c1ccc(N2CCN(Cc3nc4ccccc4[nH]3)CC2)nc1 | binding, competition with immobilised ligand | 1 µM | 100%
c1cnn2ncc(-c3ccnc(N4CCC45COC5)n3)c2c1 | binding | 1 µM | 64%
CCOCCn1cc(C(=O)Nc2ccc(-n3nc(-c4cccnc4)cc3C(F)(F)F)cn2)ccc1=O | cell-free assay, competition with immobilised ligand | 1 µM | 100%
O=C(c1ccc(Nc2ncc(Cl)c(-c3ccc(Cl)s3)n2)cc1)N1CCC(N2CCCC2)CC1 | binding, competition with immobilised ligand | 1 µM | 0.45%
O=C(O)[C@H]1[C@H](Cn2nnc3ccccc3c2=O)CC[C@@H]1C(=O)c1ccc(OCCC2CCOCC2)cc1 | cell-free assay, competition with immobilised ligand | 1 µM | 86%
N[C@H]1CCN(c2nccc(-c3cnn4ncccc34)n2)C1 | binding | 1 µM | 100%
O=C(NCCCN1CCOCC1)c1ccc(Nc2nccc(-c3cc4ccccc4s3)n2)cc1 | binding, competition with immobilised ligand | 1 µM | 2.7%
CN(C)c1nccc(-c2cnn3ncccc23)n1 | binding | 1 µM | 100%
Cc1nccc(COC(=O)N2C[C@@H]3[C@@H](CNC(=O)c4ccc5[nH]nnc5c4)[C@@H]3C2)n1 | cell-free assay, competition with immobilised ligand | 1 µM | 100%
COc1cnc(Nc2cccc(S(N)(=O)=O)c2)nc1N1CCN(c2ccccc2)CC1 | binding, competition with immobilised ligand | 1 µM | 74%
C[C@H]1CCN(c2nccc(-c3cnn4ncccc34)n2)C1 | binding | 1 µM | 70%
